Assay results as given in ChEMBL document CHEMBL1145518, “Potent immune-modulating and anticancer effects of NKT cell stimulatory glycolipids” (2007).
The source made the active and inactive calls. The rule behind the calls is not given here.

What was measured:
[1] = Induction of IL6 secretion in human CD161+ CD3+ NKT cells at 10 ug/ml after 18 hrs relative to basal level; assay type: functional
Procedure, shortened: (§1)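 Human Vα24i NKT cell lines were expanded for 10 days on irradiated (3,000 rad) autologous immature DCs with 10 units/ml IL-2. The cells (1 × 10^5) were cocultured with 5 × 10^4 irradiated immature CD14+ DCs plus glycolipid at 10 μg/ml. Supernatants were collected at 18 h and read on a 22-plex Luminex bead panel. Triplicates, mean ± SD.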

[2] = tested on: 4T1; experiment: Antitumor activity in mouse 4T1 cells xenografted BALB/c mouse assessed as suppression of tumor growth at 2 ug, iv; assay type: functional, cell-based
Procedure, shortened: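 BALB/c mice (n = 6) were inoculated s.c. with 4T1 breast cancer cells. From day 3 they were treated i.v. with glycolipid or vehicle twice weekly for 4 weeks. Tumor volume was recorded every 3 days for 1 month, and survival was monitored up to 54 days.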

[3] = Induction of RANTES secretion in human CD161+ CD3+ NKT cells at 10 ug/ml after 18 hrs relative to basal level; assay type: functional; procedure, shortened: as §1
[4] = Induction of IL3 secretion in human CD161+ CD3+ NKT cells at 10 ug/ml after 18 hrs relative to basal level; assay type: functional; procedure, shortened: as §1
[5] = Induction of MIPalpha secretion in human CD161+ CD3+ NKT cells at 10 ug/ml after 18 hrs relative to basal level; assay type: functional; procedure, shortened: as §1
[6] = Induction of IL13 secretion in human CD161+ CD3+ NKT cells at 10 ug/ml after 18 hrs relative to basal level; assay type: functional; procedure, shortened: as §1
[7] = Induction of IL2 secretion in human CD161+ CD3+ NKT cells at 10 ug/ml after 18 hrs relative to basal level; assay type: functional; procedure, shortened: as §1
[8] = Induction of IL10 secretion in human CD161+ CD3+ NKT cells at 10 ug/ml after 18 hrs relative to basal level; assay type: functional; procedure, shortened: as §1
[9] = Induction of IL12p70 secretion in human CD161+ CD3+ NKT cells at 10 ug/ml after 18 hrs relative to basal level; assay type: functional; procedure, shortened: as §1
[10] = Induction of IL15 secretion in human CD161+ CD3+ NKT cells at 10 ug/ml after 18 hrs relative to basal level; assay type: functional; procedure, shortened: as §1
[11] = Induction of IL8 secretion in human CD161+ CD3+ NKT cells at 10 ug/ml after 18 hrs relative to basal level; assay type: functional; procedure, shortened: as §1
[12] = Induction of MCP1 secretion in human CD161+ CD3+ NKT cells at 10 ug/ml after 18 hrs relative to basal level; assay type: functional; procedure, shortened: as §1
[13] = Induction of IFN-gamma secretion in human CD161+ CD3+ NKT cells at 10 ug/ml after 18 hrs relative to basal level; assay type: functional; procedure, shortened: as §1
[14] = Induction of GM-CSF secretion in human CD161+ CD3+ NKT cells at 10 ug/ml after 18 hrs relative to basal level; assay type: functional; procedure, shortened: as §1
[15] = tested on: NKT; experiment: Stimulation of cell expansion of human invariant CD161+/ Valpha24+/ CD56+/ CD3+ NKT cells by flow cytometry method; assay type: functional, cell-based
Procedure, shortened: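 CD56+ NK/NKT mixtures (2 × 10^6) were isolated from human leukopaks with anti-CD56 microbeads. They were cocultured with 4 × 10^5 autologous immature CD14+ DCs pulsed with glycolipid at 3 μg/ml, or with 0.3% DMSO, on day 2 for 18 h. Suspension cells were then transferred and kept in 100 units/ml IL-2 with fresh medium every 3 days. On day 9, CD161+/Vα24TCR+ cells were gated by flow cytometry and total Vα24i NKT cells counted. Triplicates, mean ± SD.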

[16] = Induction of IL12p40 secretion in human CD161+ CD3+ NKT cells at 10 ug/ml after 18 hrs relative to basal level; assay type: functional; procedure, shortened: as §1
[17] = Induction of IL4 secretion in human CD161+ CD3+ NKT cells at 10 ug/ml after 18 hrs relative to basal level; assay type: functional; procedure, shortened: as §1
[18] = Induction of TNFalpha secretion in human CD161+ CD3+ NKT cells at 10 ug/ml after 18 hrs relative to basal level; assay type: functional; procedure, shortened: as §1
[19] = tested on: TC1; experiment: Antitumor activity in TC1 cells xenografted C57BL/6 mouse assessed as suppression of tumor growth at 2 ug, iv; assay type: functional, cell-based
Procedure, shortened: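 C57BL/6 mice (n = 5/group) were inoculated i.v. with TC-1 lung cancer cells. They were then treated i.v. with 2 μg glycolipid per mouse, or 100 μl of 1% DMSO, twice weekly for 4 weeks. Kaplan–Meier survival and body weight were followed, with tumor-free mice as an additional control.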

[20] = tested on: Mus musculus; experiment: Activation of B cells in BALB/c mouse at 2 ug, iv after 72 hrs by flow cytometry; assay type: functional, organism-based
[21] = tested on: Mus musculus; experiment: Induction of MIPbeta secretion in BALB/c mouse serum at 2 ug, iv after 2 hrs relative to control; assay type: functional
Procedure, shortened: (§2)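 BALB/c mice received an i.v. injection of 100 μl of glycolipid diluted to 20 μg/ml in saline from DMSO stock, with 1% DMSO as vehicle. Serum cytokines/chemokines were measured at 2 and 18 h after injection.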

[22] = tested on: Mus musculus; experiment: Induction of MCP1 secretion in BALB/c mouse serum at 2 ug, iv after 2 hrs relative to control; assay type: functional; procedure, shortened: as §2
[23] = tested on: Mus musculus; experiment: Induction of TNFalpha secretion in BALB/c mouse serum at 2 ug, iv after 18 hrs relative to control; assay type: functional; procedure, shortened: as §2
[24] = tested on: Mus musculus; experiment: Induction of IFN-gamma secretion in BALB/c mouse serum at 2 ug, iv after 18 hrs relative to control; assay type: functional; procedure, shortened: as §2
[25] = tested on: Mus musculus; experiment: Induction of IL13 secretion in BALB/c mouse serum at 2 ug, iv after 2 hrs relative to control; assay type: functional; procedure, shortened: as §2
[26] = tested on: Mus musculus; experiment: Induction of IL12p70 secretion in BALB/c mouse serum at 2 ug, iv after 18 hrs relative to control; assay type: functional; procedure, shortened: as §2
[27] = tested on: Mus musculus; experiment: Induction of IL1-beta secretion in BALB/c mouse serum at 2 ug, iv after 18 hrs relative to control; assay type: functional; procedure, shortened: as §2
[28] = tested on: Mus musculus; experiment: Induction of IL3 secretion in BALB/c mouse serum at 2 ug, iv after 2 hrs relative to control; assay type: functional; procedure, shortened: as §2
[29] = tested on: Mus musculus; experiment: Induction of IL2 secretion in BALB/c mouse serum at 2 ug, iv after 2 hrs relative to control; assay type: functional; procedure, shortened: as §2
[30] = tested on: Mus musculus; experiment: Induction of IL10 secretion in BALB/c mouse serum at 2 ug, iv after 18 hrs relative to control; assay type: functional; procedure, shortened: as §2
[31] = tested on: Mus musculus; experiment: Induction of GM-CSF secretion in BALB/c mouse serum at 2 ug, iv after 2 hrs relative to control; assay type: functional; procedure, shortened: as §2
[32] = tested on: Mus musculus; experiment: Induction of KC secretion in BALB/c mouse serum at 2 ug, iv after 2 hrs relative to control; assay type: functional; procedure, shortened: as §2
[33] = tested on: Mus musculus; experiment: Induction of RANTES secretion in BALB/c mouse serum at 2 ug, iv after 2 hrs relative to control; assay type: functional; procedure, shortened: as §2
[34] = tested on: Mus musculus; experiment: Induction of IL6 secretion in BALB/c mouse serum at 2 ug, iv after 2 hrs relative to control; assay type: functional; procedure, shortened: as §2
[35] = tested on: Mus musculus; experiment: Induction of IL4 secretion in BALB/c mouse serum at 2 ug, iv after 2 hrs relative to control; assay type: functional; procedure, shortened: as §2
[36] = tested on: Mus musculus; experiment: Induction of IL12p40 secretion in BALB/c mouse serum at 2 ug, iv after 18 hrs relative to control; assay type: functional; procedure, shortened: as §2

Row | SMILES | Activity [1] | Activity [3] | Activity [4] | Activity [5] | Activity [6] | Activity [7] | Activity [8] | Activity [9] | Activity [10] | Activity [11] | Activity [12] | Activity [13] | Activity [14] | Activity [15] | Activity [16] | Activity [17] | Activity [18] | Activity [19] | further results
1 | CCCCCCCCCCCCCC[C@@H](O)[C@@H](O)[C@H](CO[C@H]1O[C@H](CO)[C@H](O)[C@H](O)[C@H]1O)NC(=O)CCCCCCCCCc1ccccc1 | 1.6 | 2.1 | 1.8 | 3.4 | 1.6 | 3.4 | 1.4 | 2.3 | 2.3 | 2.2 | 1.5 | 4.2 | 3.4 | Active | 1.4 | 3.2 | 5.6 | Active | Activity [2]: Active
2 | CCCCCCCCCCCCCC[C@@H](O)[C@@H](O)[C@H](CO[C@H]1O[C@H](CO)[C@H](O)[C@H](O)[C@H]1O)NC(=O)CCCc1ccccc1 | 1.6 | 1.5 | 1.8 | 3.2 | 1.6 | 1.4 | 1.3 | 1.2 | 2.2 | 1.6 | 1 | 2.1 | 2.8 |  | 1.4 | 1.9 | 3.3 |  | 
3 | CCCCCCCCCCCCCC[C@@H](O)[C@@H](O)[C@H](CO[C@H]1O[C@H](CO)[C@H](O)[C@H](O)[C@H]1O)NC(=O)CCc1ccc(C(F)(F)F)cc1 | 2.3 | 1.7 | 1.6 | 3.4 | 2.1 | 1.5 | 1.7 | 1.7 | 2.1 | 2.4 | 1.4 | 2.8 | 3.5 |  | 1.9 | 2.4 | 3.3 |  | 
4 | CCCCCCCCCCCCCC[C@@H](O)[C@@H](O)[C@H](CO[C@H]1O[C@H](CO)[C@H](O)[C@H](O)[C@H]1O)NC(=O)CCCCCc1ccccc1 | 2.7 | 1.8 | 4.1 | 3 | 2.6 | 5.9 | 2.4 | 3.3 | 2.6 | 2.2 | 1.3 | 4.6 | 5.6 | Active | 2.4 | 3 | 8.7 | Active | Activity [20]: Active
5 | CCCCCCCCCCCCCCCCCCCCCCCCCC(=O)N[C@@H](CO[C@@H]1O[C@H](CO)[C@H](O)[C@H](OS(=O)(=O)[O-])[C@H]1O)[C@H](O)[C@H](O)CCCCCCCCCCCCCC.[Na+] | 1.9 | 1.5 | 2.3 | 3.2 | 2.4 | 1.6 | 1.8 | 1.6 | 2.2 | 1.9 | 1.5 | 2.2 | 4.1 |  | 1.8 | 2.9 | 3.7 |  | 
6 | CCCCCCCCCCCCCC[C@@H](O)[C@@H](O)[C@H](CO[C@H]1O[C@H](CO)[C@H](O)[C@H](O)[C@H]1O)NC(=O)CCc1ccc(CC(C)C)cc1 | 2.1 | 1.3 | 1.9 | 2.8 | 1.4 | 1.3 | 2.2 | 1.8 | 2.2 | 5.5 | 0.9 | 1.9 | 3.8 | Active | 1.8 | 2.2 | 1.9 |  | 
7 | CCCCCCCCCCCCCCCCCCCCCCCCCC(=O)N[C@@H](CS[C@H]1O[C@H](CO)[C@H](O)[C@H](O)[C@H]1O)[C@H](O)[C@H](O)CCCCCCCCCCCCCC | 1.5 | 1.5 | 1.1 | 1.5 | 1.6 | 1.2 | 0.6 | 1 | 1.8 | 1.9 | 1.4 | 1.3 | 1.6 |  | 1.7 | 2.1 | 2.5 |  | 
8 | CCCCCCCCCCCCCCC[C@@H](O)[C@H](CO[C@H]1O[C@H](C(=O)O)[C@H](O)[C@H](O)[C@H]1O)NC(=O)CCCCCCCCCCCCC | 2.3 | 2.4 | 1.7 | 3.5 | 2 | 1.3 | 1.7 | 1.7 | 2 | 2.3 | 1.7 | 2.4 | 2.9 |  | 1.9 | 2.9 | 5.5 | Active | Activity [21]: 1.4; Activity [22]: 5.6; Activity [2]: Active; Activity [23]: 6; Activity [24]: 3.1; Activity [25]: 2.3; Activity [26]: 1.2; Activity [27]: 2; Activity [28]: 2.8; Activity [29]: 17.2; Activity [30]: 1.1; Activity [31]: 4.9; Activity [32]: 7.6; Activity [33]: 0.9; Activity [34]: 1.7; Activity [35]: 26.8; Activity [36]: 1.9
